This passage reports Activity and EC50 results from ChEMBL document CHEMBL4118275, “Synthesis of coumarin derivatives and their cytoprotective effects on t-BHP-induced oxidative damage in HepG2 cells” (Bioorg Med Chem Lett, 2018).

The source made the active and inactive calls. No cut-off for these calls is given here.

The test system of data set [1] is HepG2. The data set can be described thus: Cytoprotective activity against 100 uM t-BHP-induced oxidative stress in human HepG2 cells assessed as cell viability preincubated for 1 hr followed by t-BHP addition measured after 3 hrs by CCK-8 assay (reference value: 22%). It counts as functional.
Data set [2] can be described thus: Antioxidant activity assessed as DPPH radical scavenging activity measured after 30 mins. It counts as functional. In a few lines: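 DPPH radical scavenging was measured, and activity is given as EC50 in μM.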
On the technique in general: Loss of DPPH colour is used to gauge radical scavenging.

Data set [3] relates to HepG2. The data set can be described thus: Cytotoxicity against human HepG2 cells at 10 uM. The class given is cell-based. The settings on record: hepg2, 10 µM.
Data set [4] relates to HepG2. Put plainly: Cytoprotective activity against 1 mM t-BHP-induced oxidative stress in human HepG2 cells assessed as cell viability preincubated for 1 hr followed by t-BHP addition measured after 3 hrs by CCK-8 assay. It counts as functional.
In data set [5] the test system is HepG2. The data set can be described thus: Cytoprotective activity against 100 uM t-BHP-induced cell damage in human HepG2 cells assessed as increase in mitochondrial membrane potential preincubated for 1 hr followed by t-BHP addition measured after 3 hrs by rhodamine 123 staining based fluorescence microscopy. It counts as functional. A digest of the protocol: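 HepG2 cells were pretreated with sample, then exposed to 100 μM t-BHP and stained with Rhodamine 123. Mitochondrial membrane potential was judged from fluorescence microscopy images against untreated control and t-BHP-only cells.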

As a reminder, the EC50 is the concentration at which the effect is half-maximal. Take `COC(=O)/C=C/c1ccc(O)c(O)c1` [METHYLCAFFEATE]: the Activity with HepG2 [1] is 31%. Also, the 50% effective concentration (EC50) in data set [2] came to 1.5 µM.
In the case of `CC1(C)Oc2ccc3ccc(=O)oc3c2CC1OC(=O)/C=C/c1ccc(O)c(O)c1` (stereo not given), the Activity with HepG2 [1] is reported as 86%; in the data set with HepG2 [3] it was “Non-Toxic”; in the data set with HepG2 [4], 39%. In data set [2], the EC50 amounted to 3.06 µM. The outcome with HepG2 [5] was Active.
Turning to `CC(C)(OC(=O)/C=C/c1ccc(O)cc1)C1Cc2cc3ccc(=O)oc3cc2O1` (stereo not given), the result with HepG2 [1] was inactive. The Activity result in the data set on HepG2 [3] is listed as “Non-Toxic”.
For `CC(C)(O)C1Cc2cc3ccc(=O)oc3cc2O1` (stereo not given) the same measures were “inactive” and “Non-Toxic”.
Taken in the same sequence, the figures for `CC1(C)Oc2ccc3ccc(=O)oc3c2CC1OC(=O)/C=C/c1ccc(O)cc1` (stereo not given) were “inactive” and “Non-Toxic”.
Taken in the same sequence, the figures for `COc1cc(/C=C/C(=O)OC2Cc3c(ccc4ccc(=O)oc34)OC2(C)C)ccc1O` (stereo not given) were “inactive” and “Non-Toxic”.
For `COc1ccc(/C=C/C(=O)OC2Cc3c(ccc4ccc(=O)oc34)OC2(C)C)cc1OC` (stereo not given), the outcome with HepG2 [1] was inactive. For the same compound, the Activity entry in the data set with HepG2 [3] is given as “Non-Toxic”.
As to `CC1(C)Oc2cc3oc(=O)ccc3cc2CC1OC(=O)/C=C/c1ccc(O)cc1` (stereo not given), the outcome with HepG2 [1] was inactive. Besides, in the data set with HepG2 [3], the Activity result is “Non-Toxic”.
On to `CC1(C)Oc2ccc3ccc(=O)oc3c2CC1O` (stereo not given) [LOMATIN], for which the result in the data set with HepG2 [1] was inactive. Further, in the data set on HepG2 [3], the Activity result is recorded as “Non-Toxic”.
Taken in the same sequence, the figures for `CC1(C)Oc2ccc3ccc(=O)oc3c2CC1OC(=O)/C=C/c1ccccc1` (stereo not given) were “inactive” and “Non-Toxic”.
`COc1ccc(/C=C/C(=O)OC2Cc3c(ccc4ccc(=O)oc34)OC2(C)C)cc1` (stereo not given): the result in the data set on HepG2 [1] was inactive. In addition, in the data set with HepG2 [3], the Activity result is recorded as “Non-Toxic”.
Taken in the same sequence, the figures for `CC(C)(OC(=O)/C=C/c1ccc(O)cc1)C1Cc2c(ccc3ccc(=O)oc23)O1` (stereo not given) were “inactive” and “Non-Toxic”.
`O=c1c(O)c(-c2ccc(O)c(O)c2)oc2cc(O)cc(O)c12` [QUERCETIN]: the Activity with HepG2 [1] was found to be 62%. In data set [2], the half-maximal effective concentration (EC50) came out at 0.17 µM.
Consider `COc1cc(/C=C/C(=O)OC2Cc3c(ccc4ccc(=O)oc34)OC2(C)C)cc(OC)c1OC` (stereo not given), for which, in the data set on HepG2 [1], the outcome was inactive. Moreover, in the data set with HepG2 [3], the Activity result is “Non-Toxic”.
`CC(C)(O)C1Cc2c(ccc3ccc(=O)oc23)O1` (stereo not given): the outcome in the data set on HepG2 [1] was inactive. Also, the Activity entry with HepG2 [3] is “Non-Toxic”.
Turning to `CC1(C)Oc2cc3oc(=O)ccc3cc2CC1O` (stereo not given), the result with HepG2 [1] was inactive. In the data set with HepG2 [3], the Activity result is on record as “Non-Toxic”.
